The source made the active and inactive calls.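 How the source made its calls: active means compounds whose fitted half-maximal concentration for reducing fibroblast viability is 100 µM or lower; inactive means the rest.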
test: LL 47 lung fibroblast growth inhibition, concentration-response, selectivity test for endothelial growth inhibitor program, cellular, luminescent ATP readout (AID 821); conditions: LL 47 lung fibroblast viability, ATP luminescence; at 20 µM (top of the series);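 further: 100% = median of untreated cell-only wells and 0% = no luminescence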
Summary of the method: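 Assay system: LL 47 human lung fibroblast cells | Amount: 1,150 cells/well | Schedule: 72 h exposure, 37 °C | Measured by: CellTiter-Glo luminescence | Measure: Percent viability relative to untreated wells, EC50 via 4-parameter fit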

Row | SMILES | viability
1 | CCOc1ccc(-c2nn3c(-c4ccccc4)nnc3s2)cc1 | 113% (inactive)
2 | CCOC(=O)c1ccc2c(c1)NC(=O)C(N1CCN(c3ccc(OC)cc3)CC1)S2 (stereo not given) | 84.9% (inactive)
3 | COc1ccc2cc3cc(C(=O)Nc4ccc5c(c4)OCO5)oc3nc2c1 | 88.3% (inactive)
4 | O=C(Nc1ccccc1)c1cccc(-c2nnc(-c3ccccc3)o2)c1 | 102% (inactive)
5 | Cc1ccc(Cn2c(=S)[nH]c3ccc(N4CCOCC4)cc3c2=O)o1 | 85% (inactive)
6 | Cc1ccc(-n2c(Cc3cccs3)nnc2SCC(=O)Nc2ccc(F)c(F)c2)cc1 | 95.7% (inactive)
7 | COc1ccccc1N1CCN(C(=O)c2ccc(Br)s2)CC1 | 103% (inactive)
8 | CCCOC(=O)c1ccc(Oc2c(-c3ccc(OC)cc3O)n[nH]c2C)cc1 | 97.5% (inactive)
9 | CCCn1c(Nc2nc3ccccc3n2C)nc2ccccc21 | 102% (inactive)
10 | COc1ccc(NC(=O)c2ccccc2NC(=O)COc2ccccc2)cc1 | 93.3% (inactive)
11 | COc1ccccc1NC(=O)C1C2C=CC(O2)C1C(=O)O (stereo not given) | 100% (inactive)
12 | CC12CCC(=O)C=C1CCC1C2CCC2(C)C(O)CCC12 (stereo not given) | 95.3% (inactive)
13 | Brc1ccccc1OCCCn1cnc2ccccc21 | 111% (inactive)
14 | O=C(CSc1nnc(-c2cccs2)n1-c1ccccc1)Nc1ccccc1 | 90.4% (inactive)
15 | Cc1cc(NC(=O)c2cccc(S(=O)(=O)N3CC(c4ccccc4)CC3=O)c2)no1 (stereo not given) | 98.4% (inactive)
16 | COc1ccc(O)c(-c2cc(-c3cccc(Br)c3)n[nH]2)c1 | 86.3% (inactive)
17 | CCCS(=O)(=O)N1CCC(C(=O)N2CCC3(CC2)OCCO3)CC1 | 97.5% (inactive)
18 | c1ccc2c(c1)oc1c(NCCCN3CCOCC3)ncnc12 | 95.2% (inactive)
19 | N=C1C(c2nc(-c3ccc(Cl)cc3)cs2)=C(O)CN1CCCN1CCOCC1 | 118% (inactive)
20 | c1ccc(CSc2nnc(-c3c[nH]c4ccccc34)o2)cc1 | 102% (inactive)
21 | Cc1cccc(C)c1OCC(=O)N=Nc1c(O)[nH]c2ccc(Br)cc12 | 104% (inactive)
22 | COc1ccc2cc3cc(C(=O)NCCc4ccc(OC)c(OC)c4)oc3nc2c1 | 109% (inactive)
23 | Cc1cc(NC(=O)COC(=O)C(Nc2ccc(C(F)(F)F)cc2Cl)C(C)C)no1 (stereo not given) | 90.8% (inactive)
24 | Cc1cc(Cl)ccc1N=c1ssnc1Cl | 104% (inactive)

Row | SMILES | viability
25 | COc1ccc(CCC(=O)N2CCN(C3CCCCC3)CC2)cc1 | 95.1% (inactive)
26 | CC(=O)n1cc(-c2ccncc2)c2ccccc21 | 98.4% (inactive)
27 | CC(C)OCCCN1C(=O)c2[nH]nc(-c3ccccc3O)c2C1c1cccc(Cl)c1 (stereo not given) | 98.3% (inactive)
28 | O=S1(=O)c2ccccc2N=NN1Cc1cc(Cl)cc(Cl)c1 | 84.5% (inactive)
29 | O=C(COC(=O)c1cccnc1Nc1cccc(C(F)(F)F)c1)NCc1ccc2c(c1)OCO2 | 130% (inactive)
30 | Cc1nc2ccccc2c2oc(C(=O)NCc3ccc4c(c3)OCO4)cc12 | 102% (inactive)
31 | Cc1ccc2c(c1)c1c(n2CC(O)Cn2c(C)nc3ccccc32)CCCC1 (stereo not given) | 95.1% (inactive)
32 | COC(=O)c1sccc1NC(=O)c1ccc2c(c1)OCO2 | 103% (inactive)
33 | Cc1cc(C)n(-c2nc(NCCCO)c3c4c(sc3n2)CCCC4)n1 | 88.8% (inactive)
34 | Cc1ccc(-n2c(SCC(=O)Nc3nccs3)nc3c(c2=O)SCC3)cc1 | 107% (inactive)
35 | CCCOC(=O)c1ccc(Oc2cn[nH]c2-c2ccc(OC)cc2O)cc1 | 86.6% (inactive)
36 | CCOC(=O)CNC(=O)C(=O)c1c(O)[nH]c2ccccc12 | 96.6% (inactive)
37 | CC1(C)CSC(=S)N1S(=O)(=O)c1ccccc1 | 115% (inactive)
38 | O=C(Nc1cccc(-c2nnc(-c3ccccc3)o2)c1)c1ccc(Br)o1 | 118% (inactive)
39 | COc1ccc(OC)c2sc(N3CCCCC3)nc12 | 96.8% (inactive)
40 | Cc1ccc(/C=C/C(=O)c2ccccc2)cc1 | 85.6% (inactive)
41 | COc1ccc(CCNC(=O)c2ccc3c(=O)n(Cc4ccco4)c(=S)[nH]c3c2)cc1OC | 112% (inactive)
42 | Clc1cnc(N/N=C/c2cccs2)c(Cl)c1 | 88.3% (inactive)
43 | COc1ccc(-c2cn3c(C)c(C(=O)Nc4cccc(NC(C)=O)c4)sc3n2)cc1 | 109% (inactive)
44 | Cc1nc2ccccc2n1CCc1nc2c3ccccc3nc(SCC(=O)NCc3ccco3)n2n1 | 101% (inactive)
45 | CCCCCCn1c(N2CCN(c3ccccc3)CC2)nc2c1c(=O)n(C)c(=O)n2C | 101% (inactive)
46 | Cc1nc2cc(N3CCCCC3)c(NC(=O)c3cccnc3)cc2c(=O)n1Cc1ccccc1 | 91.8% (inactive)
47 | Cc1ccccc1-n1ncc2c([N+](=O)[O-])cc([N+](=O)[O-])cc21 | 90.7% (inactive)
48 | CCCCC[n+]1ccn(C2=C([O-])c3ccccc3C(=O)/C2=N\S(=O)(=O)c2ccccc2)c1 | 86.4% (inactive)

Row | SMILES | viability
49 | COC(=O)c1ccc2c(=O)n(Cc3ccco3)c(SCC(=O)Nc3ccccc3Cl)nc2c1 | 104% (inactive)
50 | Oc1ccccc1NCC(O)Cn1ccc2ccccc21 (stereo not given) | 98.6% (inactive)
51 | Clc1ccc(-c2nc(NCCN3CCOCC3)c3ccccc3n2)cc1 | 83.1% (inactive)
52 | CC1(C)CC(=O)c2cc(C(=O)NCc3ccco3)c(=O)n(-c3ccc(Cl)cc3)c2C1 | 105% (inactive)
53 | CCn1c(=N)n(CC(=O)C23CC4CC(CC(C4)C2)C3)c2ccccc21 | 86% (inactive)
54 | Clc1ccc(Cn2cc(/C=N/n3cnnc3)c3ccccc32)c(Cl)c1 | 99% (inactive)
55 | Cn1c(=O)c2c(nc(Oc3ccc4c(c3)OCO4)n2Cc2ccc(Cl)cc2)n(C)c1=O | 87.5% (inactive)
56 | Cc1cc(NCCCN2CCOCC2)n2ncc(-c3ccc(Cl)cc3)c2n1 | 84.9% (inactive)
57 | CC(C)c1ccc(C2C3CSCC=C3C(C#N)=C(N)C2(C#N)C#N)cc1 (stereo not given) | 88.4% (inactive)
58 | O/N=C1\CC/C(=N\O)c2nn(-c3ccccc3Cl)nc21 | 87.3% (inactive)
59 | Cc1cccc(-c2nc(CN3CCCC(C(=O)NC4CCC(C)CC4)C3)c(C)o2)c1 (stereo not given) | 85.4% (inactive)
60 | CCOc1cc(/C=C\c2[nH]c(=O)[nH]c(=O)c2[N+](=O)[O-])ccc1OC(C)CC (stereo not given) | 90.9% (inactive)
61 | Cc1ccc2[nH]c3c(N4CCN(Cc5ccccc5)CC4)ncnc3c2c1 | 88.2% (inactive)
62 | N#Cc1nc(-c2ccc(OCc3ccccc3)cc2)oc1NCCCn1ccnc1 | 92.9% (inactive)
63 | COc1cc(OC)cc(C(=O)Nc2ccc(-c3nc4ccccc4o3)cc2)c1 | 107% (inactive)
64 | Cc1cc(C)c2oc(-c3cccc(NC(=O)c4ccc(F)cc4)c3)nc2c1 | 104% (inactive)
65 | CC1CCN(S(=O)(=O)c2ccc(NC(=O)Cn3nnc(-c4ccccc4F)n3)cc2)CC1 | 90.8% (inactive)
66 | OC(COc1ccc(Cl)c2ccccc12)CN1CCN(c2ccccn2)CC1 (stereo not given) | 109% (inactive)
67 | Cc1cc(C)cc(OC(=O)CS(=O)c2ccc(C(F)(F)F)cc2[N+](=O)[O-])c1 (stereo not given) | 98.3% (inactive)
68 | COC(=O)c1ccc(NC(=O)Nc2ccc(F)c(Cl)c2)cc1 | 106% (inactive)
69 | CCCCC(=O)O[C@H]1CC[C@H]2[C@@H]3CCc4cc(O)ccc4[C@H]3CC[C@]12C | 84% (inactive)
70 | CCCOC(=O)c1ccc(Oc2cn[nH]c2-c2ccc(OCC)cc2O)cc1 | 98.4% (inactive)

From PubChem BioAssay AID821 (SRMLSC, 2007)
